Laboratory results published in ChEMBL document CHEMBL5226322, “Harnessing the Role of HDAC6 in Idiopathic Pulmonary Fibrosis: Design, Synthesis, Structural Analysis, and Biological Evaluation of Potent Inhibitors” (J Med Chem, 2021).
The source made the active and inactive calls. No cut-off for these calls is given here.

Assays:
[1] = test system: Heart; assay: Cardiotoxicity in Langendorff-perfused Sprague-Dawley rat heart assessed as effect on QRS interval time at 0.01 uM by ECG analysis (reference value: 15.2 +/-0.2 milliseconds); format: toxicity, tissue-based
[2] = test system: Heart; assay: Cardiotoxicity in Langendorff-perfused Sprague-Dawley rat heart assessed as effect on PQ interval time at 1 uM by ECG analysis (reference value: 43.6 +/-2.5 milliseconds); format: toxicity, tissue-based
[3] = Mutagenecity in Salmonella typhimurium TA100 in presence of S9 fraction at 1 to 75 uM incubated for 90 mins by Ames test; format: toxicity, subcellular; conditions: salmonella enterica subsp. enterica serovar typhimurium, s9, 1.5 h, dose 1-75 µM
[4] = test system: Heart; assay: Cardiotoxicity in Langendorff-perfused Sprague-Dawley rat heart assessed as effect on HR at 10 uM by ECG analysis (reference value: 235.7 +/-8.3 bpm); format: toxicity, tissue-based
[5] = Mutagenecity in Salmonella typhimurium TA98 in presence of S9 fraction at 1 to 75 uM incubated for 90 mins by Ames test; format: toxicity, subcellular; conditions: salmonella enterica subsp. enterica serovar typhimurium, s9, 1.5 h, dose 1-75 µM
[6] = test system: NIH3T3; assay: Cytotoxicity in mouse NIH3T3 cells assessed as reduction in cell viability at 75 uM incubated for 24 hrs by neutral red uptake method based UV/visible spectrophotometer analysis; format: toxicity; conditions: nih3t3, 24 h
How it was run: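 NIH3T3 fibroblasts grown in DMEM with 10% FCS, L-glutamine/pen-strep and non-essential amino acids at 37 °C, 5% CO2. Monolayers exposed 24 h to compound diluted from a DMSO stock into medium. Neutral Red medium then added for 3 h at 37 °C. Dye extracted with acetic acid/ethanol desorb solution and absorbance read at 540 nm. Student's t-test, p<0.05.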

[7] = test system: Heart; assay: Cardiotoxicity in Langendorff-perfused Sprague-Dawley rat heart assessed as effect on QT interval time at 0.01 uM by ECG analysis (reference value: 76.2 +/-2.9 milliseconds); format: toxicity, tissue-based
[8] = organism: Homo sapiens; assay: Antifibrotic activity in TGF-beta1-induced human Lung parenchyma assessed as inhibition of collagen 3 mRNA expression at 4.1 uM incubated upto 7 days by qRT-PCR analysis; format: functional; conditions: time <= 7.0 day
How it was run: (§1)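 Human lung parenchyma pieces (2 mm³) cultured in DMEM with TGF-β1 (10 ng/mL) plus compound at 0.41 or 4.1 μM or vehicle (0.1% DMSO). Tissue collected on day 7, homogenized, total RNA purified, then qRT-PCR for HDAC6, collagen I, collagen III, αSMA and fibronectin. Relative expression by the 2^-Ct method; n=3, paired t test.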

[9] = test system: Heart; assay: Cardiotoxicity in Langendorff-perfused Sprague-Dawley rat heart assessed as effect on QT interval time at 0.1 uM by ECG analysis (reference value: 76.2 +/-2.9 milliseconds); format: toxicity, tissue-based
[10] = organism: Homo sapiens; assay: Antifibrotic activity in TGF-beta1-induced human Lung parenchyma assessed as inhibition of alpha-SMA mRNA expression at 4.1 uM incubated upto 7 days by qRT-PCR analysis; format: functional; conditions: time <= 7.0 day; how it was run: as §1
[11] = test system: Heart; assay: Cardiotoxicity in Langendorff-perfused Sprague-Dawley rat heart assessed as effect on QT interval time at 1 uM by ECG analysis (reference value: 76.2 +/-2.9 milliseconds); format: toxicity, tissue-based
[12] = organism: Homo sapiens; assay: Antifibrotic activity in TGF-beta1-induced human Lung parenchyma assessed as inhibition of fibronectin mRNA expression at 4.1 uM incubated upto 7 days by qRT-PCR analysis; format: functional; conditions: time <= 7.0 day; how it was run: as §1
[13] = test system: Heart; assay: Cardiotoxicity in Langendorff-perfused Sprague-Dawley rat heart assessed as effect on HR at 0.1 uM by ECG analysis (reference value: 235.7 +/-8.3 bpm); format: toxicity, tissue-based
[14] = organism: Homo sapiens; assay: Antifibrotic activity in TGF-beta1-induced human Lung parenchyma assessed as inhibition of HDAC6 mRNA expression at 4.1 uM incubated upto 7 days by qRT-PCR analysis; format: functional; conditions: time <= 7.0 day; how it was run: as §1
[15] = test system: Heart; assay: Cardiotoxicity in Langendorff-perfused Sprague-Dawley rat heart assessed as effect on RR time at 0.1 uM by ECG analysis (reference value: 257.2 +/-8.1 milliseconds); format: toxicity, tissue-based
[16] = test system: Heart; assay: Cardiotoxicity in Langendorff-perfused Sprague-Dawley rat heart assessed as effect on QTc interval time at 1 uM by ECG analysis (reference value: 150.5 +/-5.5 milliseconds); format: toxicity, tissue-based
[17] = Toxicity in zebra fish embryo assessed as visual capacity changes at 1 to 100 uM […] by optokinetic reflex assay; parameters: species or system Danio rerio; conditions: zebrafish, dose 1-100 µM
How it was run: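 Wildtype Tübingen larvae at 28.5 °C were exposed from 3 days old for 2 days to 1–100 µM (1, 10, 25, 50, 100) in embryo medium, against 0.1% DMSO vehicle. 8 larvae per group. Visual function was then tested by optokinetic reflex at 2 days post-treatment, on 5-day-old larvae.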

[18] = test system: NIH3T3; assay: Cytotoxicity in mouse NIH3T3 cells assessed as reduction in cell viability at 25 uM incubated for 24 hrs by neutral red uptake method based UV/visible spectrophotometer analysis; format: toxicity; conditions: nih3t3, 24 h
How it was run: (§2)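 NIH3T3 mouse fibroblasts grown in DMEM with 10% FCS, L-glutamine/pen-strep and non-essential amino acids (37 °C, 5% CO2). Exposed 24 h to compound diluted from a DMSO stock into medium. Viability measured by Neutral Red uptake: 3 h in NR medium, then acetic acid/ethanol desorb, absorbance at 540 nm. Student's t-test, p<0.05.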

[19] = test system: Heart; assay: Cardiotoxicity in Langendorff-perfused Sprague-Dawley rat heart assessed as effect on RR time at 10 uM by ECG analysis (reference value: 257.2 +/-8.1 milliseconds); format: toxicity, tissue-based
[20] = test system: Heart; assay: Cardiotoxicity in Langendorff-perfused Sprague-Dawley rat heart assessed as effect on RR time at 0.01 uM by ECG analysis (reference value: 257.2 +/-8.1 milliseconds); format: toxicity, tissue-based
[21] = test system: Heart; assay: Cardiotoxicity in Langendorff-perfused Sprague-Dawley rat heart assessed as effect on QRS interval time at 10 uM by ECG analysis (reference value: 15.2 +/-0.2 milliseconds); format: toxicity, tissue-based
[22] = Toxicity in zebra fish embryo assessed as mild cardiac edema at 100 uM […]; parameters: species or system Danio rerio; conditions: zebrafish
How it was run: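 Wildtype Tübingen zebrafish larvae reared at 28.5 °C (14 h light/10 h dark) in embryo medium with methylene blue. From 3 days old, exposed for 2 days to 1, 10, 25, 50 or 100 µM in embryo medium, or 0.1% DMSO vehicle. 4 larvae per well in 400 µL, 8 larvae per group. Larvae scored for swim bladder inflation and cardiac edema.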

[23] = test system: Heart; assay: Cardiotoxicity in Langendorff-perfused Sprague-Dawley rat heart assessed as effect on QTc interval time at 0.1 uM by ECG analysis (reference value: 150.5 +/-5.5 milliseconds); format: toxicity, tissue-based
[24] = test system: NIH3T3; assay: Cytotoxicity in mouse NIH3T3 cells assessed as reduction in cell viability at 15 uM incubated for 24 hrs by neutral red uptake method based UV/visible spectrophotometer analysis; format: toxicity; conditions: nih3t3, 24 h; how it was run: as §2
[25] = Cytotoxicity in mouse NIH3T3 cells assessed as reduction in cell viability by measuring toxic concentration incubated for 24 hrs by neutral red uptake method based UV/visible spectrophotometer analysis; format: toxicity; conditions: read-out: TC50
How it was run: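 NIH3T3 mouse fibroblasts grown in DMEM with 10% FCS, L-glutamine/penicillin/streptomycin and non-essential amino acids, 37 °C, 5% CO2. DMSO stocks diluted in complete medium, applied to monolayers for 24 h at several concentrations. Viability by Neutral Red uptake: 3 h dye loading, desorb in acetic acid/ethanol, absorbance at 540 nm. Student's t-test, p < 0.05.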

SMILES: CC1(C)c2ccccc2N(Cc2ccc(C(=O)NO)cc2)C1c1cccnc1 (racemic)
- Time [1]: 15.6 ms
- Time [2]: 44.5 ms
- Activity [3]: Non-Toxic
- Activity [4]: 207.9 bpm
- Activity [5]: Non-Toxic
- Activity [6]: 53%
- Time [7]: 78.1 ms
- Activity [8]: Active
- Time [9]: 78 ms
- Activity [10]: Active
- Time [11]: 76.4 ms
- Activity [12]: Active
- Activity [13]: 238.1 bpm
- Activity [14]: Active
- Time [15]: 253.7 ms
- Time [16]: 150.8 ms
- Activity [17]: Non-Toxic
- Activity [18]: 87%
- Time [19]: 294.1 ms
- Time [20]: 255.9 ms
- Time [21]: 18 ms
- Activity [22]: Toxic
- Time [23]: 155.1 ms
- Activity [24]: 94%
- CC50 at 24 h [25]: 75 µM
